Calls of active or inactive are those of the source. The calls are words filed in the database; no cut-off is given here.
Columns and labels:
[1] = test system: Mus musculus; assay: Antiinflammatory activity against carrageenan-induced paw edema in Swiss albino mouse assessed as swelling thickness at 100 mg/kg, po after 90 mins; type: functional
Method in brief: (§1)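 Oral dosing in 0.5% CMC; vehicle to controls. Then carrageenan (0.5 mg/25 ll, freshly suspended in 154 mM saline) injected into the right hind paw subplantar tissue; saline into the left paw. Right-left footpad thickness difference measured by dial gauge calliper every 90 min over 6 h. Inhibition % is relative to vehicle control. n = 6; mean ± SEM.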

[2] = test system: Mus musculus; assay: Inhibition of carrageenan-induced paw edema in Swiss albino mouse at 200 mg/kg, po after 360 mins relative to control; type: functional; settings: 6 h; method in brief: as §1
[3] = test system: Mus musculus; assay: Inhibition of carrageenan-induced paw edema in Swiss albino mouse at 100 mg/kg, po after 360 mins relative to control; type: functional; settings: 6 h; method in brief: as §1
[4] = test system: Mus musculus; assay: Inhibition of carrageenan-induced paw edema in Swiss albino mouse at 200 mg/kg, po after 270 mins relative to control; type: functional; settings: 4.5 h; method in brief: as §1
[5] = test system: Mus musculus; assay: Inhibition of carrageenan-induced paw edema in Swiss albino mouse at 100 mg/kg, po after 90 mins relative to control; type: functional; settings: 1.5 h; method in brief: as §1
[6] = test system: Mus musculus; assay: Antiinflammatory activity against carrageenan-induced paw edema in Swiss albino mouse assessed as swelling thickness at 200 mg/kg, po after 270 mins; type: functional; method in brief: as §1
[7] = test system: Mus musculus; assay: Inhibition of carrageenan-induced paw edema in Swiss albino mouse at 25 mg/kg, po after 90 mins relative to control; type: functional; settings: 1.5 h; method in brief: as §1
[8] = test system: Mus musculus; assay: Inhibition of carrageenan-induced paw edema in Swiss albino mouse at 50 mg/kg, po after 180 mins relative to control; type: functional; settings: 3 h; method in brief: as §1
[9] = test system: Mus musculus; assay: Acute toxicity in Swiss albino mouse assessed as lethal effect at 50 mg/kg/day, po after 72 hrs; type: organism-based; set-up: route oral; settings: in vivo
Method in brief: (§2)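 Oral single dose suspended in 0.5% carboxymethylcellulose, given after a 24 h fast; food and water returned 1 h after dosing. Vehicle-only controls. Mice observed at 1 h, then once daily for 72 h, for toxic signs and mortality.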

[10] = test system: Mus musculus; assay: Inhibition of carrageenan-induced paw edema in Swiss albino mouse at 25 mg/kg, po after 180 mins relative to control; type: functional; settings: 3 h; method in brief: as §1
[11] = test system: Mus musculus; assay: Acute toxicity in Swiss albino mouse assessed as lethal effect at 100 mg/kg/day, po after 72 hrs; type: organism-based; set-up: route oral; settings: in vivo; method in brief: as §2
[12] = test system: Mus musculus; assay: Acute toxicity in Swiss albino mouse assessed as lethal effect at 200 mg/kg/day, po after 72 hrs; type: organism-based; set-up: route oral; settings: in vivo; method in brief: as §2
[13] = test system: Mus musculus; assay: Antiinflammatory activity against carrageenan-induced paw edema in Swiss albino mouse assessed as swelling thickness at 100 mg/kg, po after 360 mins; type: functional; method in brief: as §1
[14] = test system: Mus musculus; assay: Antiinflammatory activity against carrageenan-induced paw edema in Swiss albino mouse assessed as swelling thickness at 50 mg/kg, po after 360 mins; type: functional; method in brief: as §1
[15] = test system: Mus musculus; assay: Antiinflammatory activity against carrageenan-induced paw edema in Swiss albino mouse assessed as swelling thickness at 25 mg/kg, po after 360 mins; type: functional; method in brief: as §1
[16] = test system: Mus musculus; assay: Acute toxicity in Swiss albino mouse assessed as lethal effect at 25 mg/kg/day, po after 72 hrs; type: organism-based; set-up: route oral; settings: in vivo; method in brief: as §2
[17] = test system: Mus musculus; assay: Inhibition of carrageenan-induced paw edema in Swiss albino mouse at 100 mg/kg, po after 270 mins relative to control; type: functional; settings: 4.5 h; method in brief: as §1
[18] = test system: Mus musculus; assay: Analgesic activity against p-benzoquinone-induced abdominal constriction in Swiss albino mouse assessed as number of writhings at 100 mg/kg, po; type: functional, Abdomen
Method in brief: (§3)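 Test samples given orally in 0.5% CMC; vehicle to controls. 60 min later, 2.5% (v/v) p-benzoquinone in distilled water, 0.1 ml/10 g, given i.p. Mice housed singly; writhes counted for 15 min starting 5 min after injection. Activity is % change from vehicle controls. n = 6; mean ± SEM.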

[19] = test system: Mus musculus; assay: Inhibition of carrageenan-induced paw edema in Swiss albino mouse at 25 mg/kg, po after 360 mins relative to control; type: functional; settings: 6 h; method in brief: as §1
[20] = test system: Mus musculus; assay: Inhibition of carrageenan-induced paw edema in Swiss albino mouse at 25 mg/kg, po after 270 mins relative to control; type: functional; settings: 4.5 h; method in brief: as §1
[21] = test system: Mus musculus; assay: Analgesic activity against p-benzoquinone-induced abdominal constriction in Swiss albino mouse assessed as number of writhings at 50 mg/kg, po; type: functional, Abdomen; method in brief: as §3
[22] = test system: Mus musculus; assay: Analgesic activity against p-benzoquinone-induced abdominal constriction in Swiss albino mouse assessed as number of writhings at 25 mg/kg, po; type: functional, Abdomen; method in brief: as §3
[23] = test system: Mus musculus; assay: Gastric-ulcerogenic effect in Swiss albino mouse assessed as lesions at 50 mg/kg, po; type: functional, organism-based; set-up: dose 50 mg/kg
Method in brief: (§4)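 Mice killed under deep ether anesthesia 3 h after the writhing test; the oral dose in 0.5% CMC was the one used in that test. Stomachs removed, opened along the great curvature and examined under a dissecting microscope for lesions or bleeding. Reported as ratio of ulceration; n = 6.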

[24] = test system: Mus musculus; assay: Inhibition of carrageenan-induced paw edema in Swiss albino mouse at 50 mg/kg, po after 270 mins relative to control; type: functional; settings: 4.5 h
Method in brief: (§5)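 Mice, n = 6 per group. Test agent given orally as a suspension in 0.5% sodium CMC in distilled water; controls received vehicle only. Afterwards, 0.5 mg/25 ll carrageenan in saline (154 mM NaCl) injected subplantar into the right hind paw, saline into the left. Right-minus-left footpad thickness measured by dial gauge caliper every 90 min for 6 h. Inhibition is relative to vehicle-control group means.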

[25] = test system: Mus musculus; assay: Inhibition of p-benzoquinone-induced writhing in Swiss albino mouse at 200 mg/kg, po relative to control; type: functional
Method in brief: (§6)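 Mice, n = 6 per group, dosed orally with a suspension in 0.5% sodium CMC. 60 min later, 0.1 ml/10 g of 2.5% […] p-benzoquinone in distilled water given ip. Abdominal writhes counted per animal for 15 min, starting 5 min after injection. Expressed as % change in mean writhing count versus vehicle controls.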

[26] = test system: Mus musculus; assay: Analgesic activity against p-benzoquinone-induced abdominal constriction in Swiss albino mouse assessed as number of writhings at 200 mg/kg, po; type: functional, Abdomen; method in brief: as §3
[27] = test system: Mus musculus; assay: Inhibition of carrageenan-induced paw edema in Swiss albino mouse at 50 mg/kg, po after 90 mins relative to control; type: functional; settings: 1.5 h; method in brief: as §5
[28] = test system: Mus musculus; assay: Antiinflammatory activity against carrageenan-induced paw edema in Swiss albino mouse assessed as swelling thickness at 25 mg/kg, po after 270 mins; type: functional; method in brief: as §1
[29] = test system: Mus musculus; assay: Inhibition of p-benzoquinone-induced writhing in Swiss albino mouse at 100 mg/kg, po relative to control; type: functional; method in brief: as §6
[30] = test system: Mus musculus; assay: Inhibition of p-benzoquinone-induced writhing in Swiss albino mouse at 50 mg/kg, po relative to control; type: functional; method in brief: as §6
[31] = test system: Mus musculus; assay: Antiinflammatory activity against carrageenan-induced paw edema in Swiss albino mouse assessed as swelling thickness at 25 mg/kg, po after 180 mins; type: functional; method in brief: as §1
[32] = test system: Mus musculus; assay: Antiinflammatory activity against carrageenan-induced paw edema in Swiss albino mouse assessed as swelling thickness at 50 mg/kg, po after 180 mins; type: functional; method in brief: as §1
[33] = test system: Mus musculus; assay: Gastric-ulcerogenic effect in Swiss albino mouse assessed as lesions at 25 mg/kg, po; type: functional, organism-based; set-up: dose 25 mg/kg; method in brief: as §4
[34] = test system: Mus musculus; assay: Inhibition of p-benzoquinone-induced writhing in Swiss albino mouse at 25 mg/kg, po relative to control; type: functional; method in brief: as §6
[35] = test system: Mus musculus; assay: Antiinflammatory activity against carrageenan-induced paw edema in Swiss albino mouse assessed as swelling thickness at 50 mg/kg, po after 270 mins; type: functional; method in brief: as §1
[36] = test system: Mus musculus; assay: Inhibition of carrageenan-induced paw edema in Swiss albino mouse at 100 mg/kg, po after 180 mins relative to control; type: functional; settings: 3 h; method in brief: as §1
[37] = test system: Mus musculus; assay: Inhibition of carrageenan-induced paw edema in Swiss albino mouse at 200 mg/kg, po after 90 mins relative to control; type: functional; settings: 1.5 h; method in brief: as §1
[38] = test system: Mus musculus; assay: Antiinflammatory activity against carrageenan-induced paw edema in Swiss albino mouse assessed as swelling thickness at 100 mg/kg, po after 270 mins; type: functional; method in brief: as §1
[39] = test system: Mus musculus; assay: Antiinflammatory activity against carrageenan-induced paw edema in Swiss albino mouse assessed as swelling thickness at 200 mg/kg, po after 180 mins; type: functional; method in brief: as §1
[40] = test system: Mus musculus; assay: Antiinflammatory activity against carrageenan-induced paw edema in Swiss albino mouse assessed as swelling thickness at 50 mg/kg, po after 90 mins; type: functional; method in brief: as §1
[41] = test system: Mus musculus; assay: Antiinflammatory activity against carrageenan-induced paw edema in Swiss albino mouse assessed as swelling thickness at 200 mg/kg, po after 360 mins; type: functional; method in brief: as §1
[42] = test system: Mus musculus; assay: Inhibition of carrageenan-induced paw edema in Swiss albino mouse at 50 mg/kg, po after 360 mins relative to control; type: functional; settings: 6 h; method in brief: as §5
[43] = test system: Mus musculus; assay: Antiinflammatory activity against carrageenan-induced paw edema in Swiss albino mouse assessed as swelling thickness at 25 mg/kg, po after 90 mins; type: functional; method in brief: as §1
[44] = test system: Mus musculus; assay: Antiinflammatory activity against carrageenan-induced paw edema in Swiss albino mouse assessed as swelling thickness at 100 mg/kg, po after 180 mins; type: functional; method in brief: as §1
[45] = test system: Mus musculus; assay: Antiinflammatory activity against carrageenan-induced paw edema in Swiss albino mouse assessed as swelling thickness at 200 mg/kg, po after 90 mins; type: functional; method in brief: as §1

CCSc1nc(-c2ccc(Cl)cc2)n[nH]1
Activity [1]: 34.3 10^-2mm | inhibition in vivo at 200 mg/kg [2]: 3.4% | inhibition in vivo at 100 mg/kg [3]: 35.8% | inhibition in vivo at 200 mg/kg [4]: 2% | inhibition in vivo at 100 mg/kg [5]: 23.4% | Activity [6]: 63.5 10^-2mm | inhibition in vivo at 25 mg/kg [7]: 13.7% | inhibition in vivo at 50 mg/kg [8]: 27.3% | Activity [9]: Non-toxic | inhibition in vivo at 25 mg/kg [10]: 15.9% | Activity [11]: Non-toxic | Activity [12]: Non-toxic | Activity [13]: 44.2 10^-2mm | Activity [14]: 43.1 10^-2mm | Activity [15]: 59.7 10^-2mm | Activity [16]: Non-toxic | inhibition in vivo at 100 mg/kg [17]: 30.8% | Activity [18]: 33.8 | inhibition in vivo at 25 mg/kg [19]: 17.1% | inhibition in vivo at 25 mg/kg [20]: 16.9% | Activity [21]: 34.2 | Activity [22]: 45.1 | Activity [23]: Active | inhibition in vivo at 50 mg/kg [24]: 29.3% | inhibition in vivo at 200 mg/kg [25]: 12.8% | Activity [26]: 44.8 | inhibition in vivo at 50 mg/kg [27]: 26.5% | Activity [28]: 63.5 10^-2mm | inhibition in vivo at 100 mg/kg [29]: 28.5% | inhibition in vivo at 50 mg/kg [30]: 33.5% | Activity [31]: 49.9 10^-2mm | Activity [32]: 43.2 10^-2mm | Activity [33]: Active | inhibition in vivo at 25 mg/kg [34]: 12.3% | Activity [35]: 45.8 10^-2mm | inhibition in vivo at 100 mg/kg [36]: 25.8% | inhibition in vivo at 200 mg/kg [37]: 2.6% | Activity [38]: 40.7 10^-2mm | Activity [39]: 59.9 10^-2mm | Activity [40]: 39.1 10^-2mm | Activity [41]: 74.2 10^-2mm | inhibition in vivo at 50 mg/kg [42]: 40.1% | Activity [43]: 45.9 10^-2mm | Activity [44]: 38.2 10^-2mm | Activity [45]: 51.8 10^-2mm
